Many of the other results were omitted from the sample, so hits are more common in it than they were.
L major viab – Leishmania major promastigote growth inhibition, primary screen | Leishmania major promastigotes, resazurin fluorescence viability | inhibition, % at 10 µM | 200,000 tested, 9% active | AID 1063, 2008;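 note: promastigotes grown with compound for 44 hours at 28 °C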
PfGluPho inh – PfG6PD enzyme inhibitors, primary screen, biochemical, fluorescence intensity, uHTS; AID 504690, 2011; PfGluPho enzyme, NADPH resazurin-diaphorase fluorescence; 350,000 tested, 0.78% active; inhibition, % at 20 µM; glucose-6-phosphate dehydrogenase-6-phosphogluconolactonase (Plasmodium falciparum 3D7);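 active = inhibition reaching at least a set limit at 20 µM in the primary screen, cut at about 59% in these data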
Diaph inh CS – diaphorase inhibitors and chemical oxidizers, primary screen, counter-screen for diaphorase-coupled primary assays, biochemical, uHTS, resorufin fluorescence; diaphorase resazurin-to-resorufin fluorescence, NADH, 16 min; bacterial (C. kluyveri) enzyme, not human; inhibition, % at 20 µM; 190,000 tested, 0.69% active; AID 1217, 2008;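 active = primary screen inhibition at 20 µM above a set limit, cut at about 50% in these data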
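Assay system: diaphorase enzyme from Clostridium kluyveri; Input: enzyme working solution with 0.14 U/mL diaphorase; Timing: 16 min at room temperature; Technique: resorufin fluorescence, excitation 544 nm, emission 590 nm; Benchmarks: positive control minus NADH, DMSO neutral control.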
G6PDH counter – L. mesenteroides G6PDH inhibitors, counter-screen for G6PDH-coupled screening assays, biochemical, Leuconostoc mesenteroides enzyme. glucose-6-phosphate dehydrogenase [Leuconostoc mesenteroides]. Purified L. mesenteroides G6PDH, diaphorase/resazurin coupled fluorescence, 45 min. inhibition, % at 5 µM. 200,000 tested, 0.12% active. AID 1020, 2008
DTT redox prof – compounds producing H2O2 with reducing agent – biochemical, NIH compound library profiling, artefact control for MLSCN library redox annotation, primary screen | 200,000 tested, 0.03% active | DTT-dependent redox cycling H2O2, phenol red/HRP absorbance; 100% = 100 µM peroxide control, 0% = buffer | activation, % at 10 µM | AID 878, 2007;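 active = activation of at least 50% relative to the plate's high and low controls in the primary single-dose screen; inactive = activation below 50%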;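 note: compound incubated with DTT at 0.8 mM final as the reducing agent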
Diaphorase act – compounds boosting diaphorase resazurin reduction – biochemical, uHTS, resorufin fluorescence, counter-screen for diaphorase-coupled primary assays, primary screen | Diaphorase/resazurin coupled assay, 16 min; stronger effect = higher value; 1 = vehicle wells, 0 = NADH-free wells | activation factor at 20 µM | 190,000 tested, 0.005% active | AID 1229, 2008;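 active = diaphorase activity raised at least twofold by the compound at 20 µM; inactive = activation factor below 2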
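System – purified diaphorase enzyme from Clostridium kluyveri · Input – enzyme 0.07 U/mL final · Also added – final NADH 0.114 mM, resazurin 0.1 mM · Measured by – fluorescence of resorufin, 544 nm excitation, 590 nm emission · Timing – 16 min enzyme reaction, ambient temperature · Measure – resorufin increase flagging diaphorase activators or reducers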
Numbers stand for hits; i = inactive; nt = not tested or not shown. Cut-off read from the data, not from the text of the source, unless noted: active = inhibition above about 50%; inactive = the rest.

SMILES	L major viab	PfGluPho inh	Diaph inh CS	G6PDH counter	DTT redox prof	Diaphorase act
CC(=NCCc1c(C)[nH]c2ccc(C)cc12)C1=C(O)CC(c2ccccc2)CC1=O (stereo not given)	98	i	i	i	i	i
CC(C)(C)C1CCC(OCC(O)CN2CCN(Cc3ccccc3)CC2)CC1 (stereo not given)	91.4	i	i	i	i	i
CN1CCN(C(=O)CCN2C(=O)/C(=C/c3ccccc3Cl)SC2=S)CC1	100	i	i	i	i	i
Fc1ccc(NC(=S)N2CCN(C/C=C/c3ccccc3)CC2)c(F)c1	81.0	i	i	i	i	i
O=C(c1ccc(Cl)cc1)c1c[nH]c(C(=O)C(Cl)(Cl)Cl)c1	86	i	i	i	i	i
COc1ccc2nc(/N=C(\N)NC(=O)C(C)(C)C)nc(C)c2c1	51	i	i	i	i	i
Cc1c(C(=O)N2CCc3ccccc32)oc2ccccc12	81	i	i	i	i	i
COc1ccc(C2(CCN)CC(C)N(C)CC2C)cc1 (stereo not given)	i	i	i	i	i	i
COc1ccc(C2CC(c3cccc(Cl)c3)n3nc(N)nc3N2)cc1 (stereo not given)	62	i	i	i	i	i
CN1CCCC2(CCCN(Cc3nc(Cc4cccc(C(F)(F)F)c4)no3)C2)C1 (stereo not given)	i	i	i	i	i	i
COc1cccc(-c2nnc(NC(=O)c3cccc(F)c3)o2)c1	nt	i	nt	nt	nt	nt
CC(Sc1nc(N)cc(=O)[nH]1)C(=O)Nc1cccc(Cl)c1 (stereo not given)	56	i	i	i	i	i
CCOC(=O)C1CCN(Cc2ccc(O)c(OC)c2)CC1	84	i	i	i	i	i
CN1C(=O)C2(Oc3ccccc3C3CC(c4ccccc4)=NN32)c2ccccc21 (stereo not given)	i	i	i	i	i	i
COc1ccc(/C=N/NC(=O)CCCOc2ccc(Cl)cc2Cl)cc1	i	i	i	i	i	i
Cc1ccc(N2CCCn3c2nc2c3c(=O)n(CC(=O)OCc3ccccc3)c(=O)n2C)cc1C	nt	nt	i	i	nt	i
CCOc1ccc(NC(=S)N/N=C(\C)Cc2ccc(OC)cc2)cc1	62	i	i	i	i	i
O=C(CSc1ncn[nH]1)Nc1ccc(S(=O)(=O)N2CCCC2)cc1	i	i	i	i	i	i
COc1cc(C(=O)O/N=C(\N)Cc2ccc([N+](=O)[O-])cc2)cc(OC)c1OC	nt	i	nt	nt	nt	nt
Cc1ccccc1-n1nc(C)c2cc(C(=O)N3CCN(S(=O)(=O)c4ccc(F)cc4)CC3)sc21	52.5	i	i	i	i	i
Cc1cccc(NC(=O)CCC(=O)N/N=C/c2ccco2)c1	i	i	i	i	i	i
COc1ccc(OC)c(S(=O)(=O)NCc2csc(-c3ccccc3)n2)c1	78	i	i	i	i	i
Cc1ccn(S(=O)(=O)c2ccc(C(C)(C)C)cc2)n1	71	i	i	i	i	i
CCOC(=O)c1sc(NC(=O)c2sccc2C)cc1C	69.1	i	i	i	i	i
COc1ccc2c(c1)CC/C(=C/c1ccncc1)C2=O	74.9	i	i	i	i	i
SMILES	L major viab	PfGluPho inh	Diaph inh CS	G6PDH counter	DTT redox prof	Diaphorase act
Cn1c(N)c(C(=O)CCl)c(=O)n(Cc2ccccc2)c1=O	62	i	i	i	i	i
OC(CN1CCCCC1)Cn1c2ccccc2c2cc(Br)ccc21 (stereo not given)	nt	i	nt	nt	nt	nt
O=C(CCNc1ccc(Br)cc1)c1cccc([N+](=O)[O-])c1	88	i	i	i	i	i
CN(C)CCCNC(NC(=O)c1cccs1)C(Cl)(Cl)Cl (stereo not given)	i	i	i	i	i	i
CCOc1cc(/C=N/N=C(N)N)ccc1OCc1ccc(Cl)cc1	100	i	i	i	i	2
COc1ccc2sc(C)[n+](C)c2c1	i	i	i	i	i	i
O=C(CN1CCN(c2ccccc2)CC1)N1CCc2ccccc21	nt	i	nt	nt	nt	nt
Fc1ccc(CN2CCCN(Cc3nc(-c4ccc5c(c4)OCO5)no3)CC2)cc1	95.3	i	i	i	i	i
O=C(CCCC(=O)N1CCN(c2ccc([N+](=O)[O-])cc2)CC1)c1ccccc1	86	i	i	i	i	i
Cc1c(C(=O)Nc2ccc(Cc3ccncc3)cc2)cccc1[N+](=O)[O-]	96	i	i	i	i	i
COc1ccccc1CNc1cc(-c2ccccc2)ccc1OC	i	i	i	i	i	i
CC1CCCCN1C(=O)COC(=O)CNC(=O)c1ccc(Cl)cc1Cl (stereo not given)	nt	i	nt	nt	nt	nt
O=C(Nc1ccc(Cl)c(S(=O)(=O)N2CCOCC2)c1)c1cc2ccccc2oc1=O	nt	i	nt	nt	nt	nt
COc1ccc(NC(=S)NC(NC(=O)c2ccccc2Cl)C(Cl)(Cl)Cl)c([N+](=O)[O-])c1 (stereo not given)	i	i	i	i	i	i
COCCn1c(SCc2nc3sc(C(=O)OC)c(C)c3c(=O)[nH]2)nc2ccccc21	i	i	i	i	i	i
Cc1[nH]c(=O)c(C#N)c(C)c1CCC(=O)NCc1cccc(C(F)(F)F)c1	nt	i	nt	nt	nt	nt
CCCCC(=O)NC(c1cccc([N+](=O)[O-])c1)c1c(OC(C)=O)ccc2ccccc12 (stereo not given)	89	i	i	i	i	i
CCOc1nc(C)cc(C)c1S(=O)(=O)c1cccc(Cl)c1	nt	i	nt	nt	nt	nt
CC(C)(C)c1ccc(CN(Cc2ccccc2)C(c2ccccn2)c2nnnn2C(C)(C)C)cc1 (stereo not given)	76.8	i	i	i	i	i
CCOc1ccccc1N1CCN(S(=O)(=O)c2ccc3c4c(cccc24)C(=O)N3)CC1	74	i	i	i	i	i
COc1cccc(/C=N/NC(=O)CNC(=O)COc2cccc(C)c2)c1O	nt	i	nt	nt	nt	nt
COc1ccc(/C=N/NC(=O)C(O)(c2ccccc2)c2ccccc2)cc1OC	i	i	i	i	i	i
Cc1ccnc(N2CCC(C(=O)Nc3cccc(C(F)(F)F)c3)CC2)n1	i	i	i	i	i	i
CC1CCN(Cc2c(O)ccc3c(=O)c(-c4nc5ccccc5s4)c(N)oc23)CC1	60.3	i	i	i	i	i
COCCN(C(=O)CSc1nncn1-c1ccccc1)c1c(N)n(Cc2ccccc2)c(=O)[nH]c1=O	54	i	i	i	nt	i

Source: PubChem BioAssay (several laboratories)
